From ChEMBL document CHEMBL1154352, “Toll-like receptor 7 selective synthetic oligoribonucleotide agonists: synthesis and structure-activity relationship studies” (J Med Chem, 2009)
The source made the active and inactive calls. The calls are words filed in the database; no cut-off is given here.

Key:
Homo sapiens = organism: Homo sapiens; experiment: Ratio of human TLR7 activity to human TLR8 activity
Outline: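 TLR7/TLR8 ratio computed from fold NF-κB (SEAP reporter) activation in HEK293 cells stably expressing human TLR7 versus TLR8, compounds at 50 μg/mL, 18 h exposure; representative of three independent experiments.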

Splenocyte [1] = experiment: Immunomodulatory activity in C57BL/6 mouse splenocytes bearing TLR7 receptor assessed as IL12 release at 100 ug/ml after 24 hrs by ELISA; assay type: functional, cell-based
Outline: (§1)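 C57BL/6 splenocytes in RPMI 1640 with 10% FBS, penicillin/streptomycin, 2 mM L-glutamine, plated at 5 × 10^6 cells/mL; compounds in PBS added, 37 °C for 24 h. Supernatant IL-12 and IL-6 by ELISA; representative of three independent experiments.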

[2] = target: T1, Toll-like receptor 9 (Mus musculus) (UniProt Q9EQU3); experiment: Activation of mouse TLR9 expressed in HEK293 assessed as induction of NF-kappaB activity reporter gene assay; assay type: cell-based
T1 sequence (whole entry): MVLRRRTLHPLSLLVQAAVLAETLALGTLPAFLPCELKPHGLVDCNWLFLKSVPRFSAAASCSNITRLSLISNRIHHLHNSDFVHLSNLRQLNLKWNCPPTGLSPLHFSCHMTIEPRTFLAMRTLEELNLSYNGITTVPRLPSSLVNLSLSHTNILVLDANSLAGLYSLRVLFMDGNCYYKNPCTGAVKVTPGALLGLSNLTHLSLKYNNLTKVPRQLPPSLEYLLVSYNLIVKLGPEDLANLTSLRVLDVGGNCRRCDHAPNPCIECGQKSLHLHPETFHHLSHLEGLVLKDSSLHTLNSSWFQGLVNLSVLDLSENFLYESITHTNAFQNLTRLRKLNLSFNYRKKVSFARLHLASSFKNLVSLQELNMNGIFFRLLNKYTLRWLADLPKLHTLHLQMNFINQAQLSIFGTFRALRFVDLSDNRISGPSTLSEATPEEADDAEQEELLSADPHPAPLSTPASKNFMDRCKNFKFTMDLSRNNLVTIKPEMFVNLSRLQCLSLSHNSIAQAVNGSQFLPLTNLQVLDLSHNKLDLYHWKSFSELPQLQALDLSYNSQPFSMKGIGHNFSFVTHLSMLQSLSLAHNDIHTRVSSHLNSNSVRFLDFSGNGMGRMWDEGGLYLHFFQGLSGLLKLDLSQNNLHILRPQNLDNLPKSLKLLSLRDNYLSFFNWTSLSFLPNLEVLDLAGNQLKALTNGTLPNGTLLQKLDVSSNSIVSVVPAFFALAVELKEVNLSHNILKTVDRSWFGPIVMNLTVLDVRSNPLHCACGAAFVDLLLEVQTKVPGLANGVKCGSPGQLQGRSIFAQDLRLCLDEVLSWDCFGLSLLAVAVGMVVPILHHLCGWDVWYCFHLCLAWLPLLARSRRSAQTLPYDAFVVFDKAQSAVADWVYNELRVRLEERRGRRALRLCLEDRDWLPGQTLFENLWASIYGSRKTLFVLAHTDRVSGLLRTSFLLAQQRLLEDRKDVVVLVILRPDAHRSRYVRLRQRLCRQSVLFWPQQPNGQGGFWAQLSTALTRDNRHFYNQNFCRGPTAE

[3] = target: T2, Toll-like receptor 7 (Homo sapiens) (UniProt Q9NYK1); experiment: Activation of human TLR7 expressed in HEK293XL assessed as fold induction of NF-kappaB activity at 50 ug/ml after 18 hrs by reporter gene assay relative to control
T2 sequence (whole entry): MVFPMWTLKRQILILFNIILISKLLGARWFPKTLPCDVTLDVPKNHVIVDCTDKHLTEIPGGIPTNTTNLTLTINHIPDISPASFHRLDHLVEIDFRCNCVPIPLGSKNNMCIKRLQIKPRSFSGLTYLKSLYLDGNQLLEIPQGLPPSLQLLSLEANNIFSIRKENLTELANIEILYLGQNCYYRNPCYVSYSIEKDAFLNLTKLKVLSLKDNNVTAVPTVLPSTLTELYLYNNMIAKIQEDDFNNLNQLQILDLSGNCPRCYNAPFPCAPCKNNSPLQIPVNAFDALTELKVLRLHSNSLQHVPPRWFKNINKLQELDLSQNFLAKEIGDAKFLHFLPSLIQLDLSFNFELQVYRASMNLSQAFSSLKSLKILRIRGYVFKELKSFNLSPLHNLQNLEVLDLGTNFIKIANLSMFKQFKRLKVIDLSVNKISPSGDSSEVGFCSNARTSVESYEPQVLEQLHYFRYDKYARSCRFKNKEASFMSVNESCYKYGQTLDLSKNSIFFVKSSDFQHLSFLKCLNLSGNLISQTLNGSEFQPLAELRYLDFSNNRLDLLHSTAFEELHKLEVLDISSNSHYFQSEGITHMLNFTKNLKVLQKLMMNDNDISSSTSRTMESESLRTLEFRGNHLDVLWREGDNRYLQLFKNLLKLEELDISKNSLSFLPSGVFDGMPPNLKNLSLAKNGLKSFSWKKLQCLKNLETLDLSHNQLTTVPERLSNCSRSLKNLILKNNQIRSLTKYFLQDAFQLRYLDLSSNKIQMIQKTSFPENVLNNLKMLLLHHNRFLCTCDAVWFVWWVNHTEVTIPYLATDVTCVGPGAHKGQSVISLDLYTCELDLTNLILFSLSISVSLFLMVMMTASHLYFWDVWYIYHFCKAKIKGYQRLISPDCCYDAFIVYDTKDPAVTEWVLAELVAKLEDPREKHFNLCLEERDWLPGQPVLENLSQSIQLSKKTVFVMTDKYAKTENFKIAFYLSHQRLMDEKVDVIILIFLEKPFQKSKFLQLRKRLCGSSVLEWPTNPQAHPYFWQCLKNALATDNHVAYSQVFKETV
Outline: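 HEK293 cells stably expressing human TLR7 or TLR8, transiently transfected with SEAP reporter plasmid; medium replaced, SIMRA compounds added, 18 h incubation. Supernatant SEAP measured by QuantiBlue; expressed as fold increase in NF-κB activity over PBS control. Tabulated data at 50 μg/mL, representative of three independent experiments.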

PBMC [4] = experiment: Immunomodulatory activity in human PBMC assessed as induction of IL12 at 100 ug/ml after 24 hrs; assay type: functional, cell-based
Outline: (§2)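 Human PBMCs plated at 5 × 10^6 cells/mL; compounds dissolved in PBS added at various concentrations, 37 °C for 24 h. Supernatant cytokines/chemokines quantified with human Luminex multiplex kit.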

PBMC [5] = experiment: Immunomodulatory activity in human PBMC assessed as induction of IFN-alpha at 100 ug/ml after 24 hrs
PBMC [6] = experiment: Immunomodulatory activity in human PBMC assessed as induction of TNFalpha at 100 ug/ml after 24 hrs; assay type: functional, cell-based; outline: as §2
Splenocyte [7] = experiment: Immunomodulatory activity in C57BL/6 mouse splenocytes bearing TLR7 receptor assessed as IL6 release at 100 ug/ml after 24 hrs by ELISA; assay type: functional, cell-based; outline: as §1

SMILES | Ratio (Homo sapiens) | Activity (Splenocyte [1]) | Activity [2] | fold change (FC) [3] | Activity (PBMC [4]) [pg/mL] | IFN-alpha (PBMC [5]) [pg/mL] | Activity (PBMC [6]) [pg/mL] | Activity (Splenocyte [7])
Nc1ccn([C@@H]2O[C@H](COP(=O)(S)O[C@H]3[C@@H](O)[C@H](n4ccc5c(=O)[nH]c(N)nc54)O[C@@H]3CO[C@H]3[C@@H](O)[C@H](n4cnc5c(N)ncnc54)O[C@@H]3COP(=O)(S)O[C@H]3[C@@H](O)[C@H](n4ccc5c(=O)[nH]c(N)nc54)O[C@@H]3COP(=O)(S)O[C@H]3[C@@H](O)[C@H](n4ccc(=O)[nH]c4=O)O[C@@H]3COP(=O)(S)O[C@H]3[C@@H](O)[C@H](n4ccc(N)nc4=O)O[C@@H]3COP(=O)(S)O[C@H]3[C@@H](O)[C@H](n4ccc5c(=O)[nH]c(N)nc54)O[C@@H]3COP(=O)(S)O[C@H]3[C@@H](O)[C@H](n4ccc(=O)[nH]c4=O)O[C@@H]3COP(=O)(S)O[C@H]3[C@@H](O)[C@H](n4ccc(=O)[nH]c4=O)O[C@@H]3CO)[C@@H](OP(=O)(S)OC[C@H]3O[C@@H](n4ccc(=O)[nH]c4=O)[C@H](O)[C@@H]3OP(=O)(S)OC[C@H]3O[C@@H](n4ccc(=O)[nH]c4=O)[C@H](O)[C@@H]3OP(=O)(S)OCC(O)COP(=O)(S)O[C@H]3[C@@H](O)[C@H](n4ccc(=O)[nH]c4=O)O[C@@H]3COP(=O)(S)O[C@H]3[C@@H](O)[C@H](n4ccc(=O)[nH]c4=O)O[C@@H]3COP(=O)(S)O[C@H]3[C@@H](O)[C@H](n4ccc(N)nc4=O)O[C@@H]3COP(=O)(S)O[C@H]3[C@@H](O)[C@H](n4ccc5c(=O)[nH]c(N)nc54)O[C@@H]3CO[C@H]3[C@@H](O)[C@H](n4cnc5c(N)ncnc54)O[C@@H]3COP(=O)(S)O[C@H]3[C@@H](O)[C@H](n4ccc5c(=O)[nH]c(N)nc54)O[C@@H]3COP(=O)(S)O[C@H]3[C@@H](O)[C@H](n4ccc(=O)[nH]c4=O)O[C@@H]3COP(=O)(S)O[C@H]3[C@@H](O)[C@H](n4ccc(N)nc4=O)O[C@@H]3COP(=O)(S)O[C@H]3[C@@H](O)[C@H](n4ccc5c(=O)[nH]c(N)nc54)O[C@@H]3COP(=O)(S)O[C@H]3[C@@H](O)[C@H](n4ccc(=O)[nH]c4=O)O[C@@H]3COP(=O)(S)O[C@H]3[C@@H](O)[C@H](n4ccc(=O)[nH]c4=O)O[C@@H]3CO)[C@H]2O)c(=O)n1 (stereo partly specified) | 66.8 | Active | inactive | 26.7 | 1370 | 145 | 415 | Active
Nc1ccn([C@@H]2O[C@H](COP(=O)(S)O[C@H]3[C@@H](O)[C@H](n4cnc5c(N)ncnc54)O[C@@H]3COP(=O)(S)O[C@H]3[C@@H](O)[C@H](n4ccc5c(=O)[nH]c(N)nc54)O[C@@H]3COP(=O)(S)O[C@H]3[C@@H](O)[C@H](n4ccc(=O)[nH]c4=O)O[C@@H]3COP(=O)(S)O[C@H]3[C@@H](O)[C@H](n4ccc(=O)[nH]c4=O)O[C@@H]3COP(=O)(S)O[C@H]3[C@@H](O)[C@H](n4cnc5c(N)ncnc54)O[C@@H]3COP(=O)(S)O[C@H]3[C@@H](O)[C@H](n4cnc5c(N)ncnc54)O[C@@H]3CO)[C@@H](OP(=O)(S)OC[C@H]3O[C@@H](n4ccc5c(=O)[nH]c(N)nc54)[C@H](O)[C@@H]3OP(=O)(S)OC[C@H]3O[C@@H](n4ccc(N)nc4=O)[C@H](O)[C@@H]3OP(=O)(S)OC[C@H]3O[C@@H](n4ccc(=O)[nH]c4=O)[C@H](O)[C@@H]3OP(=O)(S)OC[C@H]3O[C@@H](n4ccc(=O)[nH]c4=O)[C@H](O)[C@@H]3OP(=O)(S)OCC(O)COP(=O)(S)O[C@H]3[C@@H](O)[C@H](n4ccc(=O)[nH]c4=O)O[C@@H]3COP(=O)(S)O[C@H]3[C@@H](O)[C@H](n4ccc(=O)[nH]c4=O)O[C@@H]3COP(=O)(S)O[C@H]3[C@@H](O)[C@H](n4ccc(N)nc4=O)O[C@@H]3COP(=O)(S)O[C@H]3[C@@H](O)[C@H](n4ccc5c(=O)[nH]c(N)nc54)O[C@@H]3COP(=O)(S)O[C@H]3[C@@H](O)[C@H](n4ccc(N)nc4=O)O[C@@H]3COP(=O)(S)O[C@H]3[C@@H](O)[C@H](n4cnc5c(N)ncnc54)O[C@@H]3COP(=O)(S)O[C@H]3[C@@H](O)[C@H](n4ccc5c(=O)[nH]c(N)nc54)O[C@@H]3COP(=O)(S)O[C@H]3[C@@H](O)[C@H](n4ccc(=O)[nH]c4=O)O[C@@H]3COP(=O)(S)O[C@H]3[C@@H](O)[C@H](n4ccc(=O)[nH]c4=O)O[C@@H]3COP(=O)(S)O[C@H]3[C@@H](O)[C@H](n4cnc5c(N)ncnc54)O[C@@H]3COP(=O)(S)O[C@H]3[C@@H](O)[C@H](n4cnc5c(N)ncnc54)O[C@@H]3CO)[C@H]2O)c(=O)n1 (stereo partly specified) | 69.7 | Active | inactive | 20.9 | 340 | 193 | 8.8 | Active
